Drawing on ChEMBL document CHEMBL3994592, “Antimicrobial Oligophenalenone Dimers from the Soil Fungus Talaromyces stipitatus” (J Nat Prod, 2016), this text covers MIC90, MIC and IC50 for six compounds.

In brackets after ≈: the same amount, converted by molar mass. A value given as a limit tells only on which side of the number the result lay.

As a reminder, the MIC90 is the lowest concentration that inhibits either 90% of growth or 90% of the strains tested, depending on the study. For orientation: MIC means the smallest concentration in the dilution series that meets the test's criterion for growth inhibition. As usually defined, the IC50 is the concentration that inhibits the measured activity by half.

Assay [1] deals with Staphylococcus aureus. As to the kind of experiment: Antibacterial activity against Staphylococcus aureus ATCC 6538 after 24 hrs. The assay is classed as functional. Particulars: ATCC 6538, 24 h. The gist of the method: (§1)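 Broth microdilution in LB. Precultures were grown 24 h at 37 °C in 10 mL LB and diluted 1/1000 (OD600 0.01) into 96-well plates. Two-fold serial dilutions were made from 10 mg/mL stocks, 2 µL per 200 µL medium. Plates were incubated 24 h at 37 °C and OD read at 595 nm. MIC is the concentration giving a 90% decrease versus DMSO-only control, obtained by curve fitting.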

For assay [2], the system named is Staphylococcus haemolyticus. Put plainly: Antibacterial activity against Staphylococcus haemolyticus MNHN26 after 24 hrs. To be noted: MNHN26, 24 h. The assay is classed as functional. The gist of the method: as §1
The subject of assay [3] is Enterococcus faecalis. As to the kind of experiment: Antibacterial activity against Enterococcus faecalis CIP 103014 after 24 hrs. The assay is classed as functional. Particulars: CIP 103014, 24 h. The method, boiled down:
as §1

For assay [4], the system named is Escherichia coli. As to the kind of experiment: Antibacterial activity against Escherichia coli ATCC 8739 after 24 hrs. To be noted: ATCC 8739, ATCC 8739, 24 h. The format is functional. The method, boiled down: as §1
Assay [5] has as its system HeLa. Put plainly: Cytotoxicity against human HeLa cells assessed as reduction in cell viability by MTT assay. The format is functional, cell-based. The gist of the method: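 HeLa cells were seeded at 2500 cells/well, incubated overnight, then exposed in exponential growth to a range of concentrations for four doubling times. Viability was measured by MTT, 4 h at 37 °C, with formazan read at 560 nm. Concentration inhibiting growth by 50% versus untreated controls was taken from dose-survival curves. At least three independent experiments, each in duplicate; cisplatin served as control.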
In general terms: Tetrazolium dyes change colour on reduction, which living cells bring about.

For the compound `CC(=O)O[C@H]1[C@@H]2C(=O)c3c(C)cc(O)c4c3[C@@]1(COC4=O)C1=C2c2c(C)cc(O)c3c2[C@@](O)(COC3=O)C1=O`, the MIC90 is 29.3 µg/mL (≈ 55 µM) in assay [1], over 30 µg/mL in assay [2] and over 30 µg/mL in assay [3]. Moreover, in assay [4], the MIC was over 100 µg/mL. Further, the IC50 in assay [5] was over 100 µM.

As to `CO[C@@]12c3c(C)cc(O)c4c3C(=C(O)[C@@H]1[C@]13COC(=O)c5c(O)cc(C)c(c51)C(=O)[C@H]2[C@@H]3OC(C)=O)C=NC4=O`, the values for the MIC90 in assay [1], in assay [2] and in assay [3] were 5 µg/mL (≈ 9.17 µM), 20.4 µg/mL (≈ 37.4 µM) and over 30 µg/mL, respectively. This compound also registered an MIC in assay [4] of over 100 µg/mL. Moreover, the IC50 in assay [5] came to 49.5 µM.

Take `CC(=O)O[C@H]1[C@@H]2C(=O)c3c(C)cc(O)c4c3[C@@]1(COC4=O)c1c(O)c(C=O)c3cc(O)cc(C)c3c12`: the MIC90 in assay [1], in assay [2] and in assay [3] was over 50 µg/mL in each case. In assay [4], the MIC is over 100 µg/mL. Besides, the IC50 in assay [5] is over 50 µM.

Regarding `CO[C@H]1OC(=O)c2c(O)cc(C)c3c4c(c(O)c1c23)[C@]12COC(=O)c3c(O)cc(C)c(c31)C(=O)[C@H]4[C@@H]2OC(C)=O`, the MIC90 is 15.6 µg/mL (≈ 28.5 µM) in assay [1], over 30 µg/mL in assay [2] and over 30 µg/mL in assay [3]. Besides, in assay [4], the MIC is over 100 µg/mL. Besides, in assay [5], the IC50 is over 50 µM.

With `CC(=O)O[C@H]1[C@@H]2C(=O)c3c(C)cc(O)c4c3[C@@]1(COC4=O)c1c(O)c3c4c(c(O)cc(C)c4c12)C(=O)OC3`, the MIC90 in assay [1] was 5.2 µg/mL (≈ 10.1 µM); in assay [2] it was 9.5 µg/mL (≈ 18.4 µM); in assay [3], 2.4 µg/mL (≈ 4.65 µM). Besides, the MIC in assay [4] is over 100 µg/mL.

In the case of `CN(C)[C@@H]1C(O)=C(C(N)=O)C(=O)[C@@]2(O)C(O)=C3C(=O)c4c(O)cccc4[C@@](C)(O)[C@H]3C[C@@H]12` [TETRACYCLINE], the MIC90 in assay [1] stood at 0.05 µg/mL (≈ 0.113 µM); in assay [2], 29.5 µg/mL (≈ 66.4 µM); in assay [3], 0.4 µg/mL (≈ 0.9 µM).
